Source: ChEMBL document CHEMBL1136224, “De novo synthesis of two new cytotoxic tiazofurin analogues with modified sugar moieties” (Bioorg Med Chem Lett, 2003)

What was measured:
Type in all cases: functional, cell-based
Conditions in all cases: Homo sapiens
K562 = test: Concentration required to inhibit K562 cell growth
In short: (§1)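 MTT assay after 24 h incubation with compound, top tested concentration 1000 µM. IC50 = concentration giving 50% inhibition of cell growth relative to untreated control. Human lines: myelogenous leukaemia K562, promyelocytic leukaemia HL60, colon adenocarcinoma HT29, breast adenocarcinoma MCF7, normal foetal lung MRC-5.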

HT-29 = test: Concentration required to inhibit HT-29 cell growth; in short: as §1
MRC5 = test: Concentration required to inhibit MRC-5 cell growth; in short: as §1
MCF7 = test: Concentration required to inhibit MCF-7 cell growth; in short: as §1
HL-60 = test: Concentration required to inhibit HL-60 cell growth; in short: as §1

IC50 (K562)	IC50 (HT-29)	IC50 (MCF7)	IC50 (HL-60)	SMILES	IC50 (MRC5)
96.6 µM	0.91 µM	> 1000 µM	10.5 µM	NC(=O)c1csc([C@@H]2O[C@H](CO)[C@@H](F)[C@H]2O)n1	> 1000 µM
0.095 µM	1 µM	> 1000 µM	1000 µM	CC(=O)N[C@H]1[C@@H](O)[C@H](c2nc(C(N)=O)cs2)O[C@@H]1CO	89.7 µM
4.16 µM	1.01 µM	8.49 µM	9.32 µM	NC(=O)c1csc([C@@H]2O[C@H](CO)[C@@H](O)[C@H]2O)n1 [TIAZOFURIN]	0.85 µM
